Data set [1] deals with Rattus norvegicus. Kind of data set: Cognitive enhancing effect in Wistar rat assessed as reversal of scopolamine-induced amnesic deficit at 10 to 30 mg/kg, ip by passive avoidance test.
Data set [2] has as its target T1, Glutamate receptor 2 (Homo sapiens, UniProt P42262). The data set can be described thus: Allosteric modulation of human recombinant GluA2 receptor flip isoform expressed in HEK293 cells assessed as potentiation of glutamate-induced calcium influx by Fluo-4/FLIPR method. In kind it is cell-based. The gist of the method:
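Stable GluA2 flip (unedited) cell line grown in DMEM/F12 with 10% FBS and seeded to confluence 2-3 days before use. Cells washed in HEPES buffer (pH 7.3) and loaded with 2 μM Fluo-4 AM for 60 min at room temperature. On FLIPR, compound was added 5 min before 100 μM glutamate. pEC50 and asymptotic maximum are relative to the maximal response to cyclothiazide, n ≥ 3.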

Data set [3] concerns the target T1, Glutamate receptor 2. The data set can be described thus: Allosteric modulation of human recombinant GluA2 receptor flip isoform expressed in HEK293 cells assessed as potentiation of glutamate-induced calcium influx by Fluo-4/FLIPR method relative to cyclothiazide. The class given is cell-based. A digest of the protocol:
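Stable GluA2 flip (unedited) cells seeded to confluence 2-3 days before assay; washed in HEPES buffer (145 NaCl, 5 KCl, 2 CaCl2, 1 MgCl2, 5.5 glucose, pH 7.3), loaded with 2 μM Fluo4-AM 60 min at room temperature. FLIPR dual addition: compound 5 min before 100 μM glutamate; fluorescence rise expressed against maximal cyclothiazide response, fitted pEC50 and Asym max; n ≥ 3.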

Data set [4] can be described thus: Plasma protein binding in rat at 3 mg/kg, po. On the set-up: dose 3 mg/kg, route oral. The class given is ADME, organism-based. The following applies: read-out: PPB (converted).
Data set [5] can be described thus: Cmax in rat blood at 3 mg/kg, po. The following applies: whole blood. On the set-up: dose 3 mg/kg, route oral. The class given is ADME, organism-based.
A short description of data set [6]: Distribution coefficient, log D of the compound at pH 7.4. The following applies: octanol/water. In kind it is physicochemical.
Data set [7] relates to Brain. Kind of data set: Drug level in Lister Hooded rat assessed per gram of tissue at 10 mg/kg, ip. The class given is ADME, organism-based. On the set-up: dose 10 mg/kg, route intraperitoneal. The following applies: in vivo. A digest of the protocol:
(§1)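 Male Lister Hooded rats (n = 9-12/group) tested for reversal of a 24 h delay-induced deficit in novel object recognition. Significant doses flagged. Brain concentrations measured in the study animals at the end of the test.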

The nature of data set [8]: Blood Clearance in rat at 3 mg/kg, po. The class given is ADME, organism-based. On the set-up: dose 3 mg/kg, route oral. The following applies: whole blood. The gist of the method: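 Rats dosed orally at 3 mg/kg; blood sampled via the hepatic portal vein and heart. Estimated clearance derived from in vivo hepatic extraction, taking rat liver blood flow as 85 (mL/min)/kg.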

Data set [9] has as its system Brain. The data set can be described thus: Drug level in Lister Hooded rat assessed per gram of tissue at 150 mg/kg, ip. In kind it is ADME, organism-based. On the set-up: dose 150 mg/kg, route intraperitoneal. The note with it: in vivo. A digest of the protocol:
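Male Lister Hooded rats pretreated 30 min before the maximal electroshock threshold test with compound or saline vehicle; picrotoxin served as positive control. Corneal current applied, CC50 about 60-70 mA, 0.1 ms. Brain levels measured in satellite rats sampled immediately after testing.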

In data set [10] the test system is Brain. The data set can be described thus: Drug level in Lister Hooded rat assessed per gram of tissue at 3 mg/kg, ip. The following applies: in vivo. In kind it is ADME, organism-based. On the set-up: dose 3 mg/kg, route intraperitoneal. A digest of the protocol:
as §1

Data set [11] in a line: Kinetic solubility of the compound in phosphate buffered saline of pH 7.4. The class given is physicochemical. The gist of the method:
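Kinetic solubility: 10 mM DMSO stock, 5 μL diluted to 100 μL with pH 7.4 phosphate-buffered saline, equilibrated 1 h at room temperature, filtered, filtrate quantified by calibrated flow-injection chemiluminescent nitrogen detection.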

In data set [12] the test system is Brain. Kind of data set: Brain tissue binding in rat at 3 mg/kg, po. In kind it is ADME, organism-based. Further details: dose 3 mg/kg, route oral. The following applies: in vivo.
Another data set deals with Cytochrome P450 2C19 (Homo sapiens, UniProt P33261). Kind of data set: Inhibition of human CYP2C19 by fluorescence assay. In kind it is ADME. The gist of the method:
(§2)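 Recombinant human CYP bactosomes (0.1 mg/mL) in 50 mM potassium phosphate pH 7.4, preincubated 10 min at 37 °C with test compound (0.1-10 μM, 7 concentrations) and fluorogenic substrate. Substrates: ethoxyresorufin 0.5 μM (1A2), FCA 50 μM (2C9), BMC 10 μM (2C19), MMC 10 μM (2D6), DEF 1 μM or 7-BQ 25 μM (3A4). Reaction started with NADPH regenerating system; metabolite formation read over 10 min. IC50 from percent of control rate; miconazole control; triplicate.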

The target in a further data set is T2, Cytochrome P450 1A2 (Homo sapiens, UniProt P05177).
T2 sequence (P05177 whole entry): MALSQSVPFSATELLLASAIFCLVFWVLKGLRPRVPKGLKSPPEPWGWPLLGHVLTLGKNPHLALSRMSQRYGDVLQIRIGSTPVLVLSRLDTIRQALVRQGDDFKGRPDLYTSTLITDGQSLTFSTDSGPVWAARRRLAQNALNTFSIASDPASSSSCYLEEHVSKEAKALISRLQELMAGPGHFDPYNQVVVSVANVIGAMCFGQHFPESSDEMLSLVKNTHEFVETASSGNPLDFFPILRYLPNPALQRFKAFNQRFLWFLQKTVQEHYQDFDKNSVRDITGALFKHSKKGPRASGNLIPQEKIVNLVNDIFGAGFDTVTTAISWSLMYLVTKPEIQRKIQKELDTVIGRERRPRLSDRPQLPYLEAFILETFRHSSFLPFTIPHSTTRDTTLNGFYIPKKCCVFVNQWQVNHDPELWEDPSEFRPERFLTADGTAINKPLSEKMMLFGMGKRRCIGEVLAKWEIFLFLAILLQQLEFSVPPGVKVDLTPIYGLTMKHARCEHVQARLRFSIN
Kind of data set: Inhibition of human CYP1A2 by fluorescence assay. In kind it is ADME. The gist of the method:
as §2

A further data set concerns the target Cytochrome P450 2D6 (Homo sapiens, UniProt P10635). Kind of data set: Inhibition of human CYP2D6 by fluorescence assay. The class given is ADME. The gist of the method:
as §2

In a further data set the target is Cytochrome P450 2C9 (Homo sapiens, UniProt P11712). The data set can be described thus: Inhibition of human CYP2C9 by fluorescence assay. In kind it is ADME. The gist of the method:
as §2

Another data set concerns the target Cytochrome P450 3A4 (Homo sapiens, UniProt P08684). The data set can be described thus: Inhibition of human CYP3A4 by fluorescence assay. In kind it is ADME. A digest of the protocol:
as §2

Data set [13] deals with Rattus norvegicus. Kind of data set: Neurotoxicity in Lister Hooded rat assessed proconvulsant effect at 150 mg/kg, ip by MEST test. In kind it is toxicity, organism-based. Further details: dose 150 mg/kg, route intraperitoneal. The following applies: in vivo. A digest of the protocol: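 Male Lister Hooded rats pretreated with compound, saline vehicle or picrotoxin 30 min before corneal electroshock (CC50 about 60–70 mA, 0.1 ms); tonic and tonic-clonic seizure threshold scored; brain concentrations taken from satellite rats sampled right after testing.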

Data set [14] concerns Brain. The data set can be described thus: Drug level in Lister Hooded rat assessed per gram of tissue at 1 mg/kg, ip. Further details: dose 1 mg/kg, route intraperitoneal. The class given is ADME, organism-based. The following applies: in vivo. The gist of the method:
as §1

A short description of data set [15]: Apparent permeability of the compound. The following applies: not told. The class given is ADME. The gist of the method: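 Artificial membrane permeability: donor holds 10 mM sample in pH 7.05 phosphate buffer with 0.5% hydroxypropylcyclodextrin. Membrane is 1.8% phosphatidylcholine and 1% cholesterol in decane. Donor and acceptor concentrations measured by LCMS after 3 h at room temperature; permeability expressed in nm/s.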

The nature of data set [16]: AUC (0 to t) in rat blood at 3 mg/kg, po. On the set-up: dose 3 mg/kg, route oral. The note with it: whole blood. The class given is ADME, organism-based.
The test system of data set [17] is Brain. The data set can be described thus: Drug level in Lister Hooded rat assessed per gram of tissue at 0.3 mg/kg, ip. On the set-up: dose 0.3 mg/kg, route intraperitoneal. The class given is ADME, organism-based. The following applies: in vivo. The gist of the method: as §1
Data set [18] concerns Rattus norvegicus. Kind of data set: Cognitive enhancing effect in Wistar rat assessed as reversal of scopolamine-induced amnesic deficit at 30 mg/kg, ip by passive avoidance test.
The nature of data set [19]: Distribution coefficient, log D of the compound. In kind it is physicochemical. The note with it: octanol/water.
Data set [20] is described as follows: Cmax in rat at 3 mg/kg, po. In kind it is ADME, organism-based. On the set-up: dose 3 mg/kg, route oral. The note with it: in vivo.
The subject of data set [21] is Rattus norvegicus. Kind of data set: AUC ( 0 to t) in rat at 3 mg/kg, po. The note with it: in vivo. Further details: dose 3 mg/kg, route oral. In kind it is ADME, organism-based, Plasma.
A further data set can be described thus: in vivo. The following applies: rat, brain and blood, po, 3 mg/kg.

pEC50, pIC50: −log10 of the molar value. ≈ marks a conversion by molar mass, not a printed value. Calls of active or inactive are those of the source. Some results are limits rather than exact numbers.

T1 sequence (P42262 whole entry, canonical isoform): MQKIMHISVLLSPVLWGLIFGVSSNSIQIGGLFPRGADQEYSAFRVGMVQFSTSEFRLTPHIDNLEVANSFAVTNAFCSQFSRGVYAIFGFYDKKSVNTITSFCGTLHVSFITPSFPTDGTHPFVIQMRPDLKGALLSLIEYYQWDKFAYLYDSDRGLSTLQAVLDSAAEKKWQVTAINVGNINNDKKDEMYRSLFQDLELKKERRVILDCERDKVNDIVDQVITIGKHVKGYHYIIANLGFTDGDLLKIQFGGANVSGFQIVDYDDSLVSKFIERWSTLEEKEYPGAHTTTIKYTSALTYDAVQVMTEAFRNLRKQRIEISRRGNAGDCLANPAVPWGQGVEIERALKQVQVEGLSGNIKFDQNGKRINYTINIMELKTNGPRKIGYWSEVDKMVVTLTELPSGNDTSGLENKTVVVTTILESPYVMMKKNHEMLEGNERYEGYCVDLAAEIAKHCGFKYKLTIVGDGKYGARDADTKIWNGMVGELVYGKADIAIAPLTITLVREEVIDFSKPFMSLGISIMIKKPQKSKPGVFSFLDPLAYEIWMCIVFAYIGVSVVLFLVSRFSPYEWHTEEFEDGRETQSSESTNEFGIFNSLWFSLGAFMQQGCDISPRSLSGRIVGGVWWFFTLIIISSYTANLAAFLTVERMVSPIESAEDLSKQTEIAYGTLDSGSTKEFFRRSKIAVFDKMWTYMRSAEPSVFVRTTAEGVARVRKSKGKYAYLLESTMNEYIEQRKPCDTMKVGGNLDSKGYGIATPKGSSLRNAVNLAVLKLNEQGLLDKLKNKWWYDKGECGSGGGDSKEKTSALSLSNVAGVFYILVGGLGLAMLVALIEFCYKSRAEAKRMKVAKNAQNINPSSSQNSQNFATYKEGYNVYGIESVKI
Cytochrome P450 2D6, sequence (P10635 whole entry): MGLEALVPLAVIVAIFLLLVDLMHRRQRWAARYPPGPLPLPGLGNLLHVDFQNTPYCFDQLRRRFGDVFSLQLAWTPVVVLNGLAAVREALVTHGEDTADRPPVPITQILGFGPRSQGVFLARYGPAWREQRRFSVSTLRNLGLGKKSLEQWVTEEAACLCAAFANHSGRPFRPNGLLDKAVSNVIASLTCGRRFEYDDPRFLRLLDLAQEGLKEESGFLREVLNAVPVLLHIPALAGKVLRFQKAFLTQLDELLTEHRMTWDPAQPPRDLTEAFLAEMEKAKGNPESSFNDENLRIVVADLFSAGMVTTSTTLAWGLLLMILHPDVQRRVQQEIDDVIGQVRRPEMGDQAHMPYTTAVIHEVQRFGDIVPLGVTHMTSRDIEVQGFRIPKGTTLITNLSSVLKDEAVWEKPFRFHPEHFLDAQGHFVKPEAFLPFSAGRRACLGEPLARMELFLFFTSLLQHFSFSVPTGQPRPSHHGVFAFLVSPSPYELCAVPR
Cytochrome P450 2C9, sequence (P11712 whole entry): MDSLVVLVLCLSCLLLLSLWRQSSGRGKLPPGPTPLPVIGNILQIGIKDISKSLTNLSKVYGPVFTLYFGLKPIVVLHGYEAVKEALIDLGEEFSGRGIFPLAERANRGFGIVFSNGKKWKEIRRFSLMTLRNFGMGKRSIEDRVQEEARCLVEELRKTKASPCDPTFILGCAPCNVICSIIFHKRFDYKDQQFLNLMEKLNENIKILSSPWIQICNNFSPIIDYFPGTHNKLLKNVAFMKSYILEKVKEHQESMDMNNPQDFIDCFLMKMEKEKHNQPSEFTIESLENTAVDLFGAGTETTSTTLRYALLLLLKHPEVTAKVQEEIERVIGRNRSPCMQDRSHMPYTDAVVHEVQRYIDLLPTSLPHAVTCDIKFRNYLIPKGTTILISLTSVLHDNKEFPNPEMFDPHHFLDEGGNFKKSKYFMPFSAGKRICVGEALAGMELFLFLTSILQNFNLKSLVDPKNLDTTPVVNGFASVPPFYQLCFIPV
Cytochrome P450 3A4, sequence (P08684 whole entry): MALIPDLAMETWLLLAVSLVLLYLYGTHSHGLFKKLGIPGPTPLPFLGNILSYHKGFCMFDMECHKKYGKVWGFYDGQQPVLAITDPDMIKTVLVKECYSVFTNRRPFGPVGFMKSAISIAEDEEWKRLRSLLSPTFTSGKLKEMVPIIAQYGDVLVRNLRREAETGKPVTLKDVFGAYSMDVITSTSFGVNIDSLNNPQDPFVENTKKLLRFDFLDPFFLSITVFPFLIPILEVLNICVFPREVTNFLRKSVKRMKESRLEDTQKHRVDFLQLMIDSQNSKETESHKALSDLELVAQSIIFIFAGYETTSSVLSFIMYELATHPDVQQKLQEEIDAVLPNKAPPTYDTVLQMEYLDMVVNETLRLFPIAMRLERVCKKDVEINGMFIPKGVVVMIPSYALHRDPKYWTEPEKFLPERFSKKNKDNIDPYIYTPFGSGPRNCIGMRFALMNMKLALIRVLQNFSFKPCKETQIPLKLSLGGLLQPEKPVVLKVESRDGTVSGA
Cytochrome P450 2C19, sequence (P33261 whole entry): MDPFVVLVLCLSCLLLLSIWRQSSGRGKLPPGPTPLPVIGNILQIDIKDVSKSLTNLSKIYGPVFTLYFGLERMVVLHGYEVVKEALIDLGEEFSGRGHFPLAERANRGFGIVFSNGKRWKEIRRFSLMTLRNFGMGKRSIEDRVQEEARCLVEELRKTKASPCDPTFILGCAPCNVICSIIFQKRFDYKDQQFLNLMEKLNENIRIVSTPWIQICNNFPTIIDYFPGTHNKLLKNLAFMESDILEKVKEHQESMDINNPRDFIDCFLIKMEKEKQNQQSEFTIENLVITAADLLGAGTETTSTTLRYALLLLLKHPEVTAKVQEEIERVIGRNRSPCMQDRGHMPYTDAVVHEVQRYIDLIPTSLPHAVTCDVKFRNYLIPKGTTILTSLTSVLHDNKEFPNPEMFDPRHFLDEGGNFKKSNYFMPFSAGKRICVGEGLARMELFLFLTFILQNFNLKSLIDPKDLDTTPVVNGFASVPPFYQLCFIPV

Consider `O=C(c1ccc(-n2nc(C(F)(F)F)c3c2CCOC3)cc1)N1CCCC1`, for which the outcome in the data set on Rattus norvegicus [1] was Active. For the same compound, the negative-log EC50 (pEC50) (usually the EC50 on a negative log10 scale, so that one unit is a factor of ten) at Glutamate receptor 2 [2] is under 4.70. Besides, the Activity at Glutamate receptor 2 [3] was 81%; in the data set on Rattus norvegicus [13], “Non-toxic”. Moreover, the fraction unbound in data set [4] is 0.137. In addition, in [5], the concentration peaked (Cmax) at 551 ng/mL. Also, the log distribution coefficient (logD) (commonly the decadic logarithm of the distribution of all forms, ionised or not, between an organic phase and buffer at a given pH) in [6] came out at 2.4. The Drug uptake in the data set with Brain [7] worked out at 2609 ng/g; with Brain [9] it was 22525 ng/g; in the data set with Brain [10], 983 ng/g; with Brain [14], 228 ng/g. For the same compound, the CL/F (in general, clearance divided by bioavailability, as obtained after extravascular dosing) in data set [8] was determined as 6 mL/min/kg. The solubility (kinetic) (usually solubility judged after dilution from a stock solution rather than from solid) in data set [11] came out at 192 µg/mL (≈ 526 µM). The “Brain tissue binding (% bound)” value in the data set with Brain [12] was determined as 88.4%. Moreover, the negative logarithm of the IC50 (pIC50) at Cytochrome P450 2C19, against Cytochrome P450 1A2, at Cytochrome P450 2D6, against Cytochrome P450 2C9 and against Cytochrome P450 3A4 was under 5.00 throughout. For the same compound, in data set [15], the Papp (commonly a coefficient for how fast a substance crosses the barrier) stood at 49.5 ×10⁻⁶ cm/s. Moreover, the AUC(0-t) (in general, exposure summed from dosing to a finite time, without extrapolation to infinity) in data set [16] is 1330 ng·h/mL.
As for `O=C1CCCN1Cc1c(F)cc(-n2nc(C(F)(F)F)c3c2CCOC3)cc1F`, the negative-log EC50 (pEC50) at Glutamate receptor 2 [2] is 4.70. The Activity at Glutamate receptor 2 [3] is 120%; with Rattus norvegicus [13], “Non-toxic”. For the same compound, the fraction unbound in data set [4] was 0.064. Also, in data set [5], the peak level (Cmax) was 76 ng/mL. In data set [6], the logD amounted to 2.5. Moreover, the Drug uptake in the data set on Brain [7] is recorded as 1413 ng/g; with Brain [9] it was 8988 ng/g; with Brain [10] it was 386 ng/g; in the data set on Brain [17], 22 ng/g; in the data set on Brain [14], 79 ng/g. Further, the apparent clearance CL/F in data set [8] came to 22 mL/min/kg. For the same compound, the solubility (kinetic) in [11] worked out at 207 µg/mL (≈ 516 µM). Besides, the “Brain tissue binding (% bound)” value with Brain [12] came to 96.3%. Moreover, the negative-log IC50 (pIC50) on Cytochrome P450 2C19, against Cytochrome P450 1A2, against Cytochrome P450 2D6, against Cytochrome P450 2C9 and against Cytochrome P450 3A4 was under 5.00 in each case. Also, the Papp in data set [15] was determined as 47 ×10⁻⁶ cm/s. Further, the area under the curve AUC(0-t) in [16] came out at 481 ng·h/mL. Further, in the data set with Rattus norvegicus [18], the outcome was Active.
Consider `CN(C)C(=O)c1ccc(-n2nc(C(F)(F)F)c3c2CCCC3)cc1`, for which, at Glutamate receptor 2 [2], the pEC50 is 4.60. Moreover, the logD in data set [19] was 3. Besides, the Activity on Glutamate receptor 2 [3] came to 94%. Further, the fraction unbound in data set [4] was 0.048. This compound also displayed a kinetic solubility in [11] of 138 µg/mL (≈ 409 µM). Besides, the “Brain tissue binding (% bound)” value in the data set with Brain [12] is 98.2%. For the same compound, in [20], the Cmax (as a rule, the highest concentration seen after dosing) came out at 50 ng/mL. Further, in the data set on Rattus norvegicus [21], the AUC (in general, concentration integrated over time) was 78 ng·h/mL. For the same compound, the negative-log IC50 (pIC50) (in general, the IC50 on a negative log10 scale, so that one unit is a factor of ten) against Cytochrome P450 2D6 is 5.22. The concentration ratio (Kp) (as a rule, tissue or fluid exposure divided by exposure in the circulation) in the data set “in vivo” came out at 1.3.
